Source: ChEMBL document CHEMBL4251671, “Microporenic Acids A-G, Biofilm Inhibitors, and Antimicrobial Agents from the Basidiomycete Microporus Species” (J Nat Prod, 2018)
Converted amounts (≈) assume the structure as drawn. The source made the active and inactive calls. The rule behind the calls is not given here.

tested on: Escherichia coli; test: microbe, parasite or virus in culture; settings: DSM 498

**Q.** How did the MIC turn out when `O=C(O)c1cn(C2CC2)c2cc(N3CCNCC3)c(F)cc2c1=O` [CIPROFLOXACIN] was run?
**A.** 2.3 µg/mL (≈ 6.94 µM)

tested on: Candida albicans; test: Antimicrobial activity against Candida albicans DSM 11225 by serial dilution method; assay type: functional; settings: not given

**Q.** With NYSTATIN as the compound, how does the MIC read?
**A.** 16.7 µg/mL

tested on: Bacillus subtilis; test: Antimicrobial activity against Bacillus subtilis DSM 10 by serial dilution method; assay type: functional; settings: not given
Summary of the method: (§1)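 MIC by serial dilution in microtiter plates, in triplicate. YMG medium for yeasts and filamentous fungi, EBS for bacteria. Starting concentration 300 μg/mL.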

**Q.** `C/C(=C\CC/C(C)=C/CC/C(C)=C/CC/C(C)=C/CO[C@@H](C(=O)O)[C@H](CC(=O)O)C(=O)O)CO` was tested. Which MIC did it give?
**A.** 37.5 µg/mL (≈ 78 µM)

**Q.** `O=C(O)c1cn(C2CC2)c2cc(N3CCNCC3)c(F)cc2c1=O` [CIPROFLOXACIN] was tested. Which MIC did it give?
**A.** 2.3 µg/mL (≈ 6.94 µM)

tested on: Micrococcus luteus; test: Antimicrobial activity against Micrococcus luteus DSM 1790 by serial dilution method; assay type: functional; settings: not given
Summary of the method: as §1

**Q.** For `C/C(=C\CC/C(C)=C/CC/C(C)=C/CC/C(C)=C/CO[C@@H](C(=O)O)[C@H](CC(=O)O)C(=O)O)CO`, which MIC is on record?
**A.** 18.8 µg/mL (≈ 39 µM)

tested on: KB 3-1; test: Cytotoxicity against human KB 3.1 cells assessed as inhibition of cell growth at 37 ug/ml after 5 days by MTT assay; assay type: cell-based; settings: kb 3-1, 120 h

**Q.** With `C/C(=C\CC/C(C)=C/CC/C(C)=C/CC/C(C)=C/CO[C@@H](C(=O)O)[C@H](CC(=O)O)C(=O)O)CO` as the compound, how does the Activity read?
**A.** Non-Toxic

tested on: Staphylococcus aureus; test: Antimicrobial activity against Staphylococcus aureus DSM 346 by serial dilution method; assay type: functional; settings: not given
Summary of the method: as §1

**Q.** For `C/C(=C\CC/C(C)=C/CC/C(C)=C/CC/C(C)=C/CO[C@@H](C(=O)O)[C@H](CC(=O)O)C(=O)O)CO`, which MIC is on record?
**A.** 75 µg/mL (≈ 156 µM)

tested on: L929; test: Cytotoxicity against mouse L929 cells assessed as inhibition of cell growth at 37 ug/ml after 5 days by MTT assay; assay type: cell-based; settings: l929, 120 h

**Q.** For `C/C(=C\CC/C(C)=C/CC/C(C)=C/CC/C(C)=C/CO[C@@H](C(=O)O)[C@H](CC(=O)O)C(=O)O)CO`, which Activity is on record?
**A.** Non-Toxic

tested on: Mucor plumbeus; test: Antimicrobial activity against Mucor plumbeus MUCL 49355 by serial dilution method; assay type: functional; settings: not given
Summary of the method: as §1

**Q.** Which MIC does the source give for `C/C(=C\CC/C(C)=C/CC/C(C)=C/CC/C(C)=C/CO[C@@H](C(=O)O)[C@H](CC(=O)O)C(=O)O)CO` here?
**A.** 75 µg/mL (≈ 156 µM)

**Q.** For NYSTATIN, which MIC is on record?
**A.** 9.4 µg/mL

tested on: Escherichia coli; test: not given; settings: DSM 498

**Q.** With `C/C(=C\CC/C(C)=C/CC/C(C)=C/CC/C(C)=C/CO[C@@H](C(=O)O)[C@H](CC(=O)O)C(=O)O)CO` as the compound, how does the MIC read?
**A.** inactive

tested on: Wickerhamomyces anomalus; test: Antimicrobial activity against Pichia anomala DSM 6766 by serial dilution method; assay type: functional; settings: not given
Summary of the method: as §1

**Q.** Which MIC does the source give for `C/C(=C\CC/C(C)=C/CC/C(C)=C/CC/C(C)=C/CO[C@@H](C(=O)O)[C@H](CC(=O)O)C(=O)O)CO` here?
**A.** inactive

**Q.** With NYSTATIN as the compound, how does the MIC read?
**A.** 16.7 µg/mL

tested on: Yamadazyma tenuis; test: Antimicrobial activity against Candida tenuis MUCL 29982 by serial dilution method; assay type: functional; settings: not given
Summary of the method: as §1

**Q.** `C/C(=C\CC/C(C)=C/CC/C(C)=C/CC/C(C)=C/CO[C@@H](C(=O)O)[C@H](CC(=O)O)C(=O)O)CO` was tested. Which MIC did it give?
**A.** 37.5 µg/mL (≈ 78 µM)

**Q.** Which MIC does the source give for NYSTATIN here?
**A.** 16.7 µg/mL
